Peptide text beside a SMILES is read from it. * marks the point of attachment. Hydrocinnamoyl = O=C(CCc1ccccc1)*; Undecanoyl = CCCCCCCCCCC(=O)*; Cbz = O=C(OCc1ccccc1)*
Species on record: Rattus norvegicus
Test: Inhibition of rat recombinant Rab geranylgeranyltransferase at 100 uM in presence of canine Rab7 and rat REP1 NBD-FPP based continuous fluorimetric assay
In short: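 Continuous fluorometric assay in 96/384-well format: 3 μM Rab7, 3 μM REP1, 9 μM NBD-FPP and 400 nM RabGGTase, with or without inhibitor. […] IC50 was calculated from three independent measurements.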

Row | Compound | inhibition
1 | O=C(CNC(=O)c1coc(-c2ccccc2)n1)NCC(=O)N[C@@H](Cc1cn(C(c2ccccc2)(c2ccccc2)c2ccccc2)cn1)C(=O)Nc1ccc(F)cc1F | 6%
2 | O=C(N[C@H](Cc1ccc(O)cc1)C(=O)N[C@@H](Cc1ccc(O)cc1)C(=O)N[C@@H](Cc1ccc(O)cc1)C(=O)O)OCc1ccccc1 | 42%
3 | CCCCCCCCCCCCCC(=O)OC[C@H](NC(=O)[C@H](Cc1ccccc1)NC(=O)[C@H](CCCCNC(=O)c1csc(-c2cccnc2)n1)NC(=O)c1csc(-c2cccnc2)n1)C(=O)O | 67%
4 | CCCCCCCCCCCOc1ccc(C(=O)N[C@@H](Cc2c[nH]cn2)C(=O)N[C@@H](Cc2c[nH]cn2)C(=O)N[C@@H](Cc2c[nH]cn2)C(=O)OCCN)cc1 | 101%
5 | COC(=O)[C@H](CO)NC(=O)CNC(=O)[C@H](Cc1ccccc1)NC(=O)c1csc(-c2cccs2)n1 | 123%
6 | CCCCCCCCCCCCCCCCNC(=O)[C@H](Cc1ccc(O)cc1)NC(=O)CNC(=O)[C@H](Cc1ccc(O)cc1)NC(=O)c1ccc(F)cc1 | 89%
7 | NC(=O)[C@H](Cc1ccc(O)cc1)NC(=O)CNC(=O)[C@H](Cc1c[nH]cn1)NC(=O)OCc1ccccc1 (Cbz-His-Gly-Tyr-NH2) | 89%
8 | C=CCOC(=O)[C@H](Cc1ccccc1)N(C)C(=O)[C@H](Cc1ccc(OC)cc1)N(C)C(=O)[C@@H](Cc1ccc(O)cc1)NC(=O)CCc1ccccc1 | 74%
9 | CCCCCCCCCCCOc1ccc(C(=O)N[C@@H](Cc2c[nH]cn2)C(=O)N[C@@H](Cc2c[nH]cn2)C(=O)N[C@@H](Cc2c[nH]cn2)C(=O)NCC(O)CO)cc1 (some centres undefined) | 37%
10 | CCC/C=C\c1ccccc1/C=C/C(=O)N[C@H](Cc1ccc(O)cc1)C(=O)N(C)[C@@H](Cc1ccc(OC)cc1)C(=O)N(C)[C@@H](Cc1ccccc1)C(=O)OCc1cnc(C)s1 | 97%
11 | NCCCCNC(=O)[C@H](Cc1ccc(O)cc1)NC(=O)[C@H](Cc1ccc(O)cc1)NC(=O)[C@H](Cc1ccc(O)cc1)NC(=O)c1ccc(F)cc1F | 61%
12 | O=C(/C=C/c1ccccc1)N[C@@H](Cc1ccccc1)C(=O)N[C@@H](Cc1ccccc1)C(=O)N[C@@H](Cc1ccc(O)cc1)C(=O)O | 50%
13 | O=C(CNC(=O)[C@H](Cc1ccc(O)cc1)NC(=O)c1coc(-c2ccccc2)n1)N[C@@H](Cc1ccc(O)cc1)C(=O)O | 58%
14 | CCCCCCCCCCC(=O)N[C@@H](Cc1ccc(O)cc1)C(=O)N[C@@H](Cc1c[nH]cn1)C(=O)N[C@@H](Cc1c[nH]cn1)C(=O)OC (Undecanoyl-Tyr-His-His-OMe) | 32%
15 | CCCCCCCCCCC(=O)N[C@@H](Cc1c[nH]cn1)C(=O)N[C@@H](Cc1ccccc1)C(=O)N[C@@H](Cc1ccc(O)cc1)C(=O)NCCCn1ccnc1 | 101%
16 | CC(C)(C)Oc1ccc(C[C@H](NC(=O)c2coc(-c3ccccc3)n2)C(=O)NCC(=O)N[C@@H](Cc2c[nH]c3ccccc23)C(=O)O)cc1 | 32%

Row | Compound | inhibition
17 | CCCCCCCCCCC(=O)N[C@@H](Cc1c[nH]cn1)C(=O)N[C@@H](Cc1ccccc1)C(=O)N[C@@H](Cc1ccc(O)cc1)C(=O)NCC(O)CO (some centres undefined) | 53%
18 | CCCCCCCCCCC(=O)N[C@@H](Cc1ccc(O)cc1)C(=O)N[C@@H](Cc1c[nH]cn1)C(=O)N[C@@H](Cc1c[nH]cn1)C(=O)NCCCn1ccnc1 | 59%
19 | CCC/C=C/c1cccc(/C=C/C(=O)N[C@H](Cc2cnc[nH]2)C(=O)N[C@@H](Cc2ccc(O)cc2)C(=O)N[C@@H](Cc2ccccc2)C(=O)O)c1 | 59%
20 | CCCCCCCCCCC(=O)N[C@@H](Cc1ccc(O)cc1)C(=O)N[C@@H](Cc1c[nH]cn1)C(=O)N[C@@H](Cc1ccc(O)cc1)C(N)=O (Undecanoyl-Tyr-His-Tyr-NH2) | 83%
21 | O=C(CNC(=O)[C@H](Cc1ccccc1)NC(=O)c1csc(-c2cccs2)n1)N[C@@H](CO)C(=O)Nc1nccs1 | 124%
22 | CC(C)(C)Oc1ccc(C[C@H](NC(=O)c2coc(-c3ccccc3)n2)C(=O)NCC(=O)N[C@@H](Cc2cn(C(c3ccccc3)(c3ccccc3)c3ccccc3)cn2)C(=O)O)cc1 | 94%
23 | CCCCCCCCCCCCCCCC(=O)N[C@@H](Cc1ccc(O)cc1)C(=O)N[C@@H](Cc1ccc(O)cc1)C(=O)N[C@@H](Cc1ccc(O)cc1)C(=O)Nc1ccc(F)cc1F | 82%
24 | NCCCCNC(=O)[C@H](Cc1ccc(O)cc1)NC(=O)CNC(=O)[C@H](Cc1ccc(O)cc1)NC(=O)c1ccc(F)cc1 | 88%
25 | COc1ccc(C[C@@H](C(=O)N(C)[C@@H](Cc2ccccc2)C(=O)OCC(=O)O)N(C)C(=O)[C@@H](Cc2ccc(O)cc2)NC(=O)CCc2ccccc2)cc1 | 47%
26 | CC(C)(C)Oc1ccc(C[C@H](NC(=O)CNC(=O)[C@H](CCCCN)NC(=O)c2coc(-c3ccccc3)n2)C(=O)O)cc1 | 93%
27 | CCCCCc1ccc(CCC(=O)N[C@H](Cc2ccc(O)cc2)C(=O)N[C@@H](Cc2ccccc2)C(=O)N[C@@H](Cc2ccc(O)cc2)C(=O)O)cc1 | 2%
28 | CCCCCCCCCCC(=O)N[C@@H](Cc1ccc(O)cc1)C(=O)N[C@@H](Cc1c[nH]cn1)C(=O)N[C@@H](Cc1c[nH]cn1)C(=O)Nc1ccccc1N | 87%
29 | C=CCCCCCCCCCOC(=O)[C@H](CC(C)C)NC(=O)[C@H](COC(C)(C)C)NC(=O)[C@H](Cc1ccccc1)NC(=O)CCc1ccccc1 | 108%
30 | CCCCCCCCCCCOc1ccc(C(=O)N[C@@H](Cc2c[nH]cn2)C(=O)N[C@@H](Cc2ccc(O)cc2)C(=O)N[C@@H](Cc2ccccc2)C(N)=O)cc1 | 81%
31 | CCCCCCCCCCCCCCCC(=O)N[C@@H](Cc1ccc(O)cc1)C(=O)N[C@@H](Cc1ccc(O)cc1)C(=O)N[C@@H](Cc1ccc(O)cc1)C(=O)OCCCl | 114%

Further lines, results first:

Row | inhibition | Compound
32 | 86% | CC[C@H](C)[C@H](NC(=O)c1ccc(-c2ccccc2)cc1)C(=O)N[C@@H](C(=O)N[C@@H](CCC(N)=O)C(=O)OCCc1scnc1C)C(C)C
33 | 96% | C[C@H](NC(=O)CCc1ccccc1)C(=O)N[C@@H](Cc1ccccc1)C(=O)N[C@@H](CCC(N)=O)C(=O)Nc1nccs1
34 | 89% | O=C(CNC(=O)[C@@H]1CCCN1C(=O)c1coc(-c2ccccc2)n1)N[C@@H](Cc1ccccc1)C(=O)Nc1ccc(F)cc1F
35 | 89% | O=C(CCNC(=O)[C@H](Cc1c[nH]cn1)NC(=O)OCc1ccccc1)N[C@@H](Cc1ccc(O)cc1)C(=O)NCC(O)CO (some centres undefined)
36 | 81% | C[C@@H](O)[C@H](NC(=O)/C=C/c1ccccc1)C(=O)N[C@@H](Cc1ccccc1)C(=O)N[C@@H](CCC(N)=O)C(=O)OCCCl
37 | 110% | CC(C)C[C@H](NC(=O)[C@H](CO)NC(=O)[C@H](Cc1ccccc1)NC(=O)c1ccc(-c2ccccc2)cc1)C(N)=O
38 | 79% | O=C(/C=C/c1ccc(F)cc1)N[C@@H](CO)C(=O)N[C@@H](Cc1ccccc1)C(=O)N[C@@H](CO)C(=O)Nc1ccc(N2CCOCC2)cc1
39 | 108% | O=C(CNC(=O)[C@H](Cc1ccc(O)cc1)NC(=O)c1ccc(F)cc1)N[C@@H](Cc1ccc(O)cc1)C(=O)N1CCOCC1
40 | 44% | C[C@H](NC(=O)CCc1ccccc1)C(=O)N[C@@H](Cc1ccccc1)C(=O)N[C@@H](CCC(N)=O)C(=O)OCCCCO
41 | 88% | O=C(N[C@@H](Cc1ccc(O)cc1)C(=O)N[C@@H](Cc1ccc(O)cc1)C(=O)N[C@@H](Cc1ccc(O)cc1)C(=O)NC1CCCCC1)c1ccc(F)cc1F
42 | 60% | C[C@@H](O)[C@H](NC(=O)C(Br)C(Br)c1ccccc1)C(=O)N[C@@H](Cc1ccccc1)C(=O)N[C@@H](CCC(N)=O)C(=O)OCCCCO (some centres undefined)
43 | 104% | CC(C)C[C@H](NC(=O)/C=C/c1ccccc1)C(=O)N[C@@H](Cc1ccccc1)C(=O)N[C@@H](Cc1ccccc1)C(=O)Nc1ccc([N+](=O)[O-])cc1Cl
44 | 75% | NC(=O)CC[C@H](NC(=O)[C@H](Cc1ccccc1)NC(=O)CNC(=O)CCc1ccccc1)C(=O)NNc1ccccc1
45 | 69% | C[C@H](NC(=O)C(Br)C(Br)c1ccc(F)cc1)C(=O)NCC(=O)N[C@@H](Cc1ccc(O)cc1)C(=O)Nc1ccc(F)cc1F (some centres undefined)
46 | 54% | CCCCCCCCCCCCCC(=O)OC[C@H](NC(=O)[C@@H](NC(=O)[C@H](CCCCNC(=O)c1coc(-c2ccccc2)n1)NC(=O)c1coc(-c2ccccc2)n1)[C@H](C)O)C(=O)O
47 | 90% | CCCCCCCCCCC(=O)N[C@@H](Cc1ccc(O)cc1)C(=O)N[C@@H](Cc1cnc[nH]1)C(=O)N[C@@H](Cc1ccc(O)cc1)C(=O)O (Undecanoyl-Tyr-His-Tyr-OH)
48 | 109% | CC(=O)Nc1cc(C(=O)N2CCC[C@H]2C(=O)N[C@@H](C(=O)N[C@@H](CCC(=O)O)C(=O)Nc2ccc(F)c(Cl)c2)C(C)C)ccc1[N+](=O)[O-]
49 | 84% | CC[C@H](C)[C@H](NC(=O)c1ccc(-c2ccccc2)cc1)C(=O)N[C@@H](C(=O)N[C@@H](CCC(N)=O)C(=O)NN)C(C)C
50 | 86% | C[C@@H](O)[C@H](NC(=O)/C=C/c1ccccc1)C(=O)N[C@@H](Cc1ccccc1)C(=O)N[C@@H](CCC(N)=O)C(=O)Nc1nccs1
51 | 81% | O=C(/C=C/c1ccc(F)cc1)N[C@@H](CO)C(=O)NCC(=O)N[C@@H](CO)C(=O)NC1CCCCC1
52 | 69% | CC#CCOC(=O)[C@H](Cc1ccccc1)NC(=O)CNC(=O)[C@@H]1CCCN1C(=O)/C=C/c1ccccc1
53 | 80% | CC(C)C[C@H](NC(=O)[C@H](CO)NC(=O)[C@H](Cc1ccccc1)NC(=O)CCc1ccccc1)C(=O)O
54 | 80% | CC(C)CCNC(=O)[C@H](Cc1ccccc1)NC(=O)CNC(=O)[C@@H]1CCCN1C(=O)/C=C/c1ccccc1
55 | 70% | O=C(N[C@@H](CO)C(=O)N[C@@H](Cc1ccccc1)C(=O)N[C@@H](CO)C(=O)Nc1ccc(N2CCOCC2)cc1)C(Br)C(Br)c1ccc(F)cc1 (some centres undefined)
56 | 101% | C[C@H](NC(=O)[C@@H](NC(=O)c1ccc(-c2ccccc2)cc1)[C@@H](C)O)C(=O)N[C@@H](CCC(=O)O)C(=O)OCCCCO
57 | 57% | COC(=O)[C@H](CC(C)C)NC(=O)[C@H](COC(C)(C)C)NC(=O)[C@H](Cc1ccccc1)NC(=O)/C=C/c1ccc(F)cc1
58 | 86% | COC(=O)[C@H](CO)NC(=O)[C@H](Cc1c[nH]cn1)NC(=O)[C@H](CCCCN)NC(=O)CCc1ccccc1 (Hydrocinnamoyl-Lys-His-Ser-OMe)
59 | 104% | NC(=O)CC[C@H](NC(=O)[C@H](Cc1ccccc1)NC(=O)[C@H](CO)NC(=O)CCc1ccccc1)C(=O)Nc1ccc(F)cc1F

— ChEMBL document CHEMBL1153722, “Design, synthesis, and characterization of peptide-based rab geranylgeranyl transferase inhibitors” (J Med Chem, 2009)
